Measurements from ChEMBL document CHEMBL1148855, “Synthesis and antibacterial activity of 4,5,6,7-tetrahydro-thieno[3,2-c]pyridine quinolones” (2007).
In brackets after ≈: the same amount, converted by molar mass.

Assays:
Assay type in all cases: functional
Enterococcus faecalis [1] = experiment: Antibacterial activity against Enterococcus faecalis ATCC 29212 by micro-broth dilution method
In short: (§1)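 MIC taken as the lowest concentration giving 90% inhibition of bacterial growth. Determined by microbroth dilution following National Committee (NCCLS) guidance, with each value determined in triplicate.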

Staphylococcus aureus [2] = experiment: Antibacterial activity against Staphylococcus aureus ATCC 33591 by micro-broth dilution method; in short: as §1
Klebsiella pneumoniae = experiment: Antibacterial activity against Klebsiella pneumoniae ATCC 10031 by micro-broth dilution method; in short: as §1
Staphylococcus aureus [3] = experiment: Antibacterial activity against Staphylococcus aureus ATCC 29213 by micro-broth dilution method; in short: as §1
Streptococcus pneumoniae = experiment: Antibacterial activity against penicillin-resistant Streptococcus pneumoniae ATCC 700904 by micro-broth dilution method
In short: (§2)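 Microbroth dilution run per National Committee guidelines; MIC taken as the concentration giving 90% inhibition of bacterial growth. Tested within a broader panel of susceptible and resistant Gram-positive strains. Reported values come from triplicate determinations.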

Staphylococcus aureus [4] = experiment: Antibacterial activity against methicillin-resistant Staphylococcus aureus ATCC 700699 by micro-broth dilution method; in short: as §2
Staphylococcus aureus [5] = experiment: Antibacterial activity against Staphylococcus aureus ATCC 25923 by micro-broth dilution method; in short: as §1
Escherichia coli = experiment: Antibacterial activity against Escherichia coli ATCC 25922 by micro-broth dilution method; in short: as §1
Enterococcus faecalis [6] = experiment: Antibacterial activity against vancomycin-resistant Enterococcus faecalis ATCC 700802 by micro-broth dilution method; in short: as §2
Enterococcus faecium = experiment: Antibacterial activity against vancomycin-resistant Enterococcus faecium ATCC 700221 by microbroth dilution method; in short: as §2
[7] = system: Staphylococcus epidermidis; experiment: Antibacterial activity against Staphylococcus epidermidis ATCC 12228 by micro-broth dilution method; in short: as §1
Pseudomonas aeruginosa = experiment: Antibacterial activity against Pseudomonas aeruginosa ATCC 27853 by micro-broth dilution method; in short: as §1
Staphylococcus aureus [8] = experiment: Antibacterial activity against linezolid-resistant Staphylococcus aureus NRS 119 by microbroth dilution method; in short: as §2
Staphylococcus aureus [9] = experiment: Antibacterial activity against Staphylococcus aureus ATCC 33592 by micro-broth dilution method; in short: as §1
Bacillus subtilis = experiment: Antibacterial activity against Bacillus subtilis ATCC 6633 by micro-broth dilution method; in short: as §1
Enterococcus faecalis [10] = experiment: Antibacterial activity against Enterococcus faecalis ATCC 14506 by microbroth dilution method; in short: as §1

`COc1c(N2CCc3sc([N+](=O)[O-])cc3C2)c(F)cc2c(=O)c(C(=O)O)cn(C3CC3)c12` showed an MIC (Enterococcus faecalis [1]) of at most 0.12 µg/mL, an MIC (Staphylococcus aureus [2]) of at most 0.12 µg/mL and an MIC (Klebsiella pneumoniae) of 0.25 µg/mL (≈ 0.544 µM). The MIC (Staphylococcus aureus [3]) was 4 µg/mL (≈ 8.71 µM), the MIC (Streptococcus pneumoniae) was 0.5 µg/mL (≈ 1.09 µM) and the MIC (Staphylococcus aureus [4]) was 16 µg/mL (≈ 34.8 µM). For the same molecule, the MIC (Staphylococcus aureus [5]) was 4 µg/mL (≈ 8.71 µM), the MIC (Escherichia coli) was 0.5 µg/mL (≈ 1.09 µM) and the MIC (Enterococcus faecalis [6]) was 16 µg/mL (≈ 34.8 µM). For the same molecule, the MIC (Enterococcus faecium) was over 16 µg/mL, the MIC [7] was 4 µg/mL (≈ 8.71 µM) and the MIC (Pseudomonas aeruginosa) was 1 µg/mL (≈ 2.18 µM). The MIC (Staphylococcus aureus [8]) was over 16 µg/mL, the MIC (Staphylococcus aureus [9]) was 8 µg/mL (≈ 17.4 µM) and the MIC (Bacillus subtilis) was at most 0.12 µg/mL. For the same molecule, the MIC (Enterococcus faecalis [10]) was over 16 µg/mL.
`O=C(O)c1cn(C2CC2)c2cc(N3CCc4sc(Br)cc4C3)c(F)cc2c1=O` gave an MIC (Staphylococcus aureus [2]) of 4 µg/mL (≈ 8.63 µM), an MIC (Klebsiella pneumoniae) of 2 µg/mL (≈ 4.32 µM) and an MIC (Staphylococcus aureus [3]) of 4 µg/mL (≈ 8.63 µM). For the same molecule, the MIC (Streptococcus pneumoniae) was 2 µg/mL (≈ 4.32 µM), the MIC (Staphylococcus aureus [4]) was over 16 µg/mL and the MIC (Staphylococcus aureus [5]) was 0.5 µg/mL (≈ 1.08 µM). For the same molecule, the MIC (Escherichia coli) was 1 µg/mL (≈ 2.16 µM), the MIC (Enterococcus faecalis [6]) was over 16 µg/mL and the MIC [7] was 0.5 µg/mL (≈ 1.08 µM). It also gave an MIC (Pseudomonas aeruginosa) of over 16 µg/mL, an MIC (Staphylococcus aureus [8]) of over 16 µg/mL and an MIC (Staphylococcus aureus [9]) of 4 µg/mL (≈ 8.63 µM). For the same molecule, the MIC (Bacillus subtilis) was at most 0.12 µg/mL and the MIC (Enterococcus faecalis [10]) was over 16 µg/mL.
`Nc1c(F)c(N2CCc3sccc3C2)c(F)c2c1c(=O)c(C(=O)O)cn2C1CC1` showed an MIC (Enterococcus faecalis [1]) of over 16 µg/mL, an MIC (Staphylococcus aureus [2]) of 4 µg/mL (≈ 9.58 µM) and an MIC (Klebsiella pneumoniae) of 4 µg/mL (≈ 9.58 µM). The MIC (Staphylococcus aureus [3]) was 8 µg/mL (≈ 19.2 µM), the MIC (Streptococcus pneumoniae) was 2 µg/mL (≈ 4.79 µM) and the MIC (Staphylococcus aureus [4]) was over 16 µg/mL. The MIC (Staphylococcus aureus [5]) was 4 µg/mL (≈ 9.58 µM), the MIC (Escherichia coli) was 0.25 µg/mL (≈ 0.599 µM) and the MIC (Enterococcus faecalis [6]) was 16 µg/mL (≈ 38.3 µM). For the same molecule, the MIC (Enterococcus faecium) was over 16 µg/mL, the MIC [7] was 16 µg/mL (≈ 38.3 µM) and the MIC (Pseudomonas aeruginosa) was over 16 µg/mL. It also gave an MIC (Staphylococcus aureus [8]) of over 16 µg/mL, an MIC (Staphylococcus aureus [9]) of 4 µg/mL (≈ 9.58 µM) and an MIC (Bacillus subtilis) of at most 0.12 µg/mL. The MIC (Enterococcus faecalis [10]) was over 16 µg/mL.
Work on `COc1c(N2CCc3sc(COC(C)=O)cc3C2)c(F)cc2c(=O)c(C(=O)O)cn(C3CC3)c12` yielded an MIC (Enterococcus faecalis [1]) of 0.5 µg/mL (≈ 1.03 µM), an MIC (Staphylococcus aureus [2]) of 0.25 µg/mL (≈ 0.514 µM) and an MIC (Klebsiella pneumoniae) of 2 µg/mL (≈ 4.11 µM). It also gave an MIC (Staphylococcus aureus [3]) of 4 µg/mL (≈ 8.22 µM), an MIC (Streptococcus pneumoniae) of at most 0.12 µg/mL and an MIC (Staphylococcus aureus [4]) of 4 µg/mL (≈ 8.22 µM). The MIC (Staphylococcus aureus [5]) was 1 µg/mL (≈ 2.06 µM), the MIC (Escherichia coli) was 0.5 µg/mL (≈ 1.03 µM) and the MIC (Enterococcus faecalis [6]) was 1 µg/mL (≈ 2.06 µM). The MIC [7] was at most 0.12 µg/mL, the MIC (Pseudomonas aeruginosa) was over 16 µg/mL and the MIC (Staphylococcus aureus [8]) was 2 µg/mL (≈ 4.11 µM). It also gave an MIC (Staphylococcus aureus [9]) of 2 µg/mL (≈ 4.11 µM) and an MIC (Bacillus subtilis) of at most 0.12 µg/mL.
Molecule `O=C(O)c1cn(C2CC2)c2cc(N3CCNCC3)c(F)cc2c1=O` [CIPROFLOXACIN] has an MIC (Enterococcus faecalis [1]) of 2 µg/mL (≈ 6.04 µM), an MIC (Staphylococcus aureus [2]) of 1 µg/mL (≈ 3.02 µM) and an MIC (Klebsiella pneumoniae) of at most 0.12 µg/mL. The MIC (Staphylococcus aureus [3]) was 1 µg/mL (≈ 3.02 µM), the MIC (Streptococcus pneumoniae) was 0.25 µg/mL (≈ 0.754 µM) and the MIC (Staphylococcus aureus [4]) was over 16 µg/mL. It also gave an MIC (Staphylococcus aureus [5]) of 0.25 µg/mL (≈ 0.754 µM), an MIC (Escherichia coli) of at most 0.12 µg/mL and an MIC (Enterococcus faecalis [6]) of 1 µg/mL (≈ 3.02 µM). The MIC (Enterococcus faecium) was over 16 µg/mL, the MIC [7] was at most 0.12 µg/mL and the MIC (Staphylococcus aureus [8]) was over 16 µg/mL. For the same molecule, the MIC (Staphylococcus aureus [9]) was 0.5 µg/mL (≈ 1.51 µM), the MIC (Bacillus subtilis) was at most 0.12 µg/mL and the MIC (Enterococcus faecalis [10]) was 1 µg/mL (≈ 3.02 µM).
Molecule `COc1c(N2CCc3sccc3C2)c(F)cc2c(=O)c(C(=O)O)cn(C3CC3)c12` has an MIC (Enterococcus faecalis [1]) of 2 µg/mL (≈ 4.83 µM), an MIC (Staphylococcus aureus [2]) of at most 0.12 µg/mL and an MIC (Klebsiella pneumoniae) of 0.25 µg/mL (≈ 0.603 µM). The MIC (Staphylococcus aureus [3]) was at most 0.125 µg/mL, the MIC (Streptococcus pneumoniae) was at most 0.125 µg/mL and the MIC (Staphylococcus aureus [4]) was 2 µg/mL (≈ 4.83 µM). For the same molecule, the MIC (Staphylococcus aureus [5]) was at most 0.125 µg/mL, the MIC (Escherichia coli) was at most 0.12 µg/mL and the MIC (Enterococcus faecalis [6]) was at most 0.125 µg/mL. It also gave an MIC (Enterococcus faecium) of 16 µg/mL (≈ 38.6 µM), an MIC [7] of over 16 µg/mL and an MIC (Pseudomonas aeruginosa) of over 16 µg/mL. It also gave an MIC (Staphylococcus aureus [8]) of over 16 µg/mL, an MIC (Staphylococcus aureus [9]) of 0.25 µg/mL (≈ 0.603 µM) and an MIC (Bacillus subtilis) of at most 0.12 µg/mL. It also gave an MIC (Enterococcus faecalis [10]) of 0.25 µg/mL (≈ 0.603 µM).
Molecule `COc1c(N2CCc3sc(C=O)cc3C2)c(F)cc2c(=O)c(C(=O)O)cn(C3CC3)c12` has an MIC (Enterococcus faecalis [1]) of at most 0.12 µg/mL, an MIC (Staphylococcus aureus [2]) of at most 0.12 µg/mL and an MIC (Klebsiella pneumoniae) of at most 0.12 µg/mL. The MIC (Staphylococcus aureus [3]) was at most 0.125 µg/mL, the MIC (Streptococcus pneumoniae) was at most 0.12 µg/mL and the MIC (Staphylococcus aureus [4]) was 0.5 µg/mL (≈ 1.13 µM). It also gave an MIC (Staphylococcus aureus [5]) of at most 0.125 µg/mL, an MIC (Escherichia coli) of 0.25 µg/mL (≈ 0.565 µM) and an MIC (Enterococcus faecalis [6]) of 0.25 µg/mL (≈ 0.565 µM). It also gave an MIC (Enterococcus faecium) of over 16 µg/mL, an MIC [7] of at most 0.12 µg/mL and an MIC (Pseudomonas aeruginosa) of 8 µg/mL (≈ 18.1 µM). It also gave an MIC (Staphylococcus aureus [8]) of at most 0.12 µg/mL, an MIC (Staphylococcus aureus [9]) of at most 0.25 µg/mL and an MIC (Bacillus subtilis) of at most 0.12 µg/mL. For the same molecule, the MIC (Enterococcus faecalis [10]) was 2 µg/mL (≈ 4.52 µM).
`COc1c(N2CCc3sc(CO)cc3C2)c(F)cc2c(=O)c(C(=O)O)cn(C3CC3)c12` showed an MIC (Enterococcus faecalis [1]) of 0.5 µg/mL (≈ 1.12 µM), an MIC (Staphylococcus aureus [2]) of 2 µg/mL (≈ 4.5 µM) and an MIC (Klebsiella pneumoniae) of at most 0.12 µg/mL. For the same molecule, the MIC (Staphylococcus aureus [3]) was 2 µg/mL (≈ 4.5 µM), the MIC (Streptococcus pneumoniae) was at most 0.12 µg/mL and the MIC (Staphylococcus aureus [4]) was 2 µg/mL (≈ 4.5 µM). It also gave an MIC (Staphylococcus aureus [5]) of 2 µg/mL (≈ 4.5 µM), an MIC (Escherichia coli) of 0.25 µg/mL (≈ 0.562 µM) and an MIC (Enterococcus faecalis [6]) of 0.25 µg/mL (≈ 0.562 µM). The MIC [7] was over 16 µg/mL, the MIC (Pseudomonas aeruginosa) was 16 µg/mL (≈ 36 µM) and the MIC (Staphylococcus aureus [8]) was 0.5 µg/mL (≈ 1.12 µM). It also gave an MIC (Bacillus subtilis) of at most 0.12 µg/mL.
